{
  "source": "ChEMBL document CHEMBL1131133",
  "about": "“A novel class of adenosine A3 receptor ligands. 1. 3-(2-Pyridinyl)isoquinoline derivatives” (J Med Chem, 1998)",
  "key": {"[1]": {"biological_target": "T1, Adenosine receptor A1 (Rattus norvegicus) (UniProt P25099)", "T1 sequence (whole entry)": "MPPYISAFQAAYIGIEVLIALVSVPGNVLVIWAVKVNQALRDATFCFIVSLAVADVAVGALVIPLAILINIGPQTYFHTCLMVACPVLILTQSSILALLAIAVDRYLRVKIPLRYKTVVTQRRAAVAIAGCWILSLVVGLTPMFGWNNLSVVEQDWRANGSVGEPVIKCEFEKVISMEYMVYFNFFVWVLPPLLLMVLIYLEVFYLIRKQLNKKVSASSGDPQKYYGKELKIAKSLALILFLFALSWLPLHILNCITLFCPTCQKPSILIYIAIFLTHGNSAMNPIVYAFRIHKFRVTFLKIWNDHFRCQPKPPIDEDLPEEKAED", "test": "Displacement of specific [3H]DPCPX binding at rat cortical membrane (Adenosine A1 receptor) at concentration of […].", "how_it_was_run": "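A1 binding used rat cortical membranes and [3H]DPCPX. Percentage displacement of specific binding was measured at one fixed test-compound concentration (n = 2-3).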"}, "[2]": {"biological_target": "Adenosine receptor A2a (Rattus norvegicus) (UniProt P30543)", "sequence (P30543 whole entry)": "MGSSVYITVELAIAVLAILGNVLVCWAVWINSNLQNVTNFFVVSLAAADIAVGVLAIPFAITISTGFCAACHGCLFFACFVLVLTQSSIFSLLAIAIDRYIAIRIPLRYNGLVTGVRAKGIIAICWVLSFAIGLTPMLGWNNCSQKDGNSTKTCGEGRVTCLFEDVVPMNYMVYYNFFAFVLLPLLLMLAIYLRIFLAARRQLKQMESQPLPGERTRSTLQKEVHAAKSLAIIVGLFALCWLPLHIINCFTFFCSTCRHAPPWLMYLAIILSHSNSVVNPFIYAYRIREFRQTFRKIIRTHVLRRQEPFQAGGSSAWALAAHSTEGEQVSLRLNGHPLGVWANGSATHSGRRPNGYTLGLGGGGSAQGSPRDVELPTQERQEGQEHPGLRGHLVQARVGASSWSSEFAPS", "test": "Displacement of specific [3H]CGS-21680 binding in rat striatal membrane (Adenosine A2A receptor) at concentration of […].", "type": "cell membranes", "conditions": "Striatum", "how_it_was_run": "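A2A binding used rat striatal membranes and [3H]CGS 21680. Percentage displacement of specific binding was measured at one fixed test-compound concentration (n = 2-3).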"}, "[3]": {"biological_target": "T2, Adenosine receptor A3 (Homo sapiens) (UniProt P0DMS8)", "T2 sequence (whole entry)": "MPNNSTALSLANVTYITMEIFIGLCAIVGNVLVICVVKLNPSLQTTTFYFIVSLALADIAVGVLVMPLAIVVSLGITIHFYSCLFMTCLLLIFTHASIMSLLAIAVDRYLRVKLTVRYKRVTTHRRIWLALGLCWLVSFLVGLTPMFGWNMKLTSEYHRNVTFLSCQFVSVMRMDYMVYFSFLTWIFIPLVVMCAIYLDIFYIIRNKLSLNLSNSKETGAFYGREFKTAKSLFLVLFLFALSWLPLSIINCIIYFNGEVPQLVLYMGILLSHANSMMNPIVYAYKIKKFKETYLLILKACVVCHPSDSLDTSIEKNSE", "test": "Displacement of [125I]AB-MECA from human adenosine A3 receptor expressed in HEK 293 cells at […]", "type": "cell-based", "conditions": "HEK293", "how_it_was_run": "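Membranes from HEK 293 cells stably expressing the human A3 receptor were incubated with [125I]AB-MECA. Percentage displacement of specific binding was measured at a single test-compound concentration (n = 2-3).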"}, "[4]": {"biological_target": "T3, Adenosine receptor A3 (Homo sapiens, UniProt P0DMS8)", "T3 sequence (P0DMS8 whole entry)": "T2 sequence (whole entry)", "test": "Displacement of specific [125I]AB-MECA binding at human adenosine A3 receptor expressed in HEK 293 cells.", "type": "cell-based, HEK293"}, "[5]": {"biological_target": "T3, Adenosine receptor A3", "test": "biochemical"}},
  "data": [
    {"smiles": "N=C(Nc1nc(-c2ccccn2)cc2ccccc12)c1ccc(Cl)cc1", "values": [
      {"measurement": "Displacement", "setting": "[1]", "value": 20, "unit": "%"},
      {"measurement": "Displacement", "setting": "[2]", "value": 7, "unit": "%"}
    ]},
    {"smiles": "N=CNc1nc(-c2ccccn2)cc2ccccc12", "values": [
      {"measurement": "Displacement", "setting": "[1]", "value": 47, "unit": "%"}
    ]},
    {"smiles": "Cc1ccc(C(=N)Nc2nc(-c3ccccn3)cc3ccccc23)cc1", "values": [
      {"measurement": "Displacement", "setting": "[1]", "value": 12, "unit": "%"},
      {"measurement": "Displacement", "setting": "[2]", "value": 34, "unit": "%"}
    ]},
    {"smiles": "N=C(Nc1nc(-c2ccccn2)cc2ccccc12)c1cccc(Cl)c1", "values": [
      {"measurement": "Displacement", "setting": "[1]", "value": 49, "unit": "%"},
      {"measurement": "Displacement", "setting": "[2]", "value": 14, "unit": "%"}
    ]},
    {"smiles": "COc1nc(-c2ccccn2)cc2ccccc12", "values": [
      {"measurement": "Displacement", "setting": "[2]", "value": 19, "unit": "%"}
    ]},
    {"smiles": "Nc1nc(-c2ccccn2)cc2ccccc12", "values": [
      {"measurement": "Displacement", "setting": "[1]", "value": 19, "unit": "%"},
      {"measurement": "Displacement", "setting": "[3]", "value": 17, "unit": "%"},
      {"measurement": "Displacement", "setting": "[2]", "value": 28, "unit": "%"}
    ]},
    {"smiles": "c1ccc(-c2nc(-c3ccccn3)cc3ccccc23)cc1", "values": [
      {"measurement": "Displacement", "setting": "[2]", "value": 31, "unit": "%"}
    ]},
    {"smiles": "CC(=O)N(C(C)=O)c1nc(-c2ccccn2)cc2ccccc12", "values": [
      {"measurement": "Displacement", "setting": "[1]", "value": 34, "unit": "%"},
      {"measurement": "Displacement", "setting": "[2]", "value": 18, "unit": "%"}
    ]},
    {"smiles": "Cc1cccc(C(=N)Nc2nc(-c3ccccn3)cc3ccccc23)c1", "values": [
      {"measurement": "Displacement", "setting": "[1]", "value": 43, "unit": "%"},
      {"measurement": "Displacement", "setting": "[2]", "value": 0, "unit": "%"}
    ]},
    {"smiles": "Cc1cccc(C)c1C(=O)N(C(=O)c1c(C)cccc1C)c1nc(-c2ccccn2)cc2ccccc12", "values": [
      {"measurement": "Displacement", "setting": "[1]", "value": 0, "unit": "%"},
      {"measurement": "Displacement", "setting": "[2]", "value": 0, "unit": "%"}
    ]},
    {"smiles": "COc1cccc(C(=N)Nc2nc(-c3ccccn3)cc3ccccc23)c1", "values": [
      {"measurement": "Displacement", "setting": "[1]", "value": 43, "unit": "%"},
      {"measurement": "Displacement", "setting": "[2]", "value": 0, "unit": "%"}
    ]},
    {"smiles": "CS(=O)(=O)c1nc(-c2ccccn2)cc2ccccc12", "values": [
      {"measurement": "Displacement", "setting": "[2]", "value": 54, "unit": "%"}
    ]},
    {"smiles": "CCc1nc(-c2ccccn2)cc2ccccc12", "values": [
      {"measurement": "Displacement", "setting": "[1]", "value": 30, "unit": "%"},
      {"measurement": "Displacement", "setting": "[2]", "value": 25, "unit": "%"}
    ]},
    {"smiles": "Clc1nc(-c2ccccn2)cc2ccccc12", "values": [
      {"measurement": "Displacement", "setting": "[1]", "value": 43, "unit": "%"},
      {"measurement": "Displacement", "setting": "[2]", "value": 29, "unit": "%"}
    ]},
    {"smiles": "COc1ccc(C(=N)Nc2nc(-c3ccccn3)cc3ccccc23)cc1", "values": [
      {"measurement": "Displacement", "setting": "[1]", "value": 18, "unit": "%"},
      {"measurement": "Displacement", "setting": "[2]", "value": 5, "unit": "%"}
    ]},
    {"smiles": "N=C(Nc1nc(-c2ccccn2)cc2ccccc12)c1ccc(Cl)c(Cl)c1", "values": [
      {"measurement": "Displacement", "setting": "[1]", "value": 21, "unit": "%"},
      {"measurement": "Displacement", "setting": "[2]", "value": 2, "unit": "%"}
    ]},
    {"smiles": "Nc1nc2ccc(Cl)cc2c2nc(-c3ccco3)nn12", "note": "[CGS-15943]", "values": [
      {"measurement": "Ki", "setting": "[4]", "value": 143, "unit": "nM"},
      {"measurement": "Ki", "setting": "[5]", "value": 7.9, "unit": "nM"}
    ]},
    {"smiles": "CC(C(=O)c1ccccc1)c1nc(-c2ccccn2)cc2ccccc12", "note": "(stereo unspecified)", "values": [
      {"measurement": "Displacement", "setting": "[2]", "value": 5, "unit": "%"}
    ]},
    {"smiles": "COC(=O)C1=C2C=CN(C)C=C2c2nc(-c3ccccc3)nn2C1", "values": [
      {"measurement": "Ki", "setting": "[4]", "value": 172, "unit": "nM"}
    ]},
    {"smiles": "Oc1nc(-c2ccccn2)cc2ccccc12", "values": [
      {"measurement": "Displacement", "setting": "[2]", "value": 35, "unit": "%"}
    ]},
    {"smiles": "CSc1nc(-c2ccccn2)cc2ccccc12", "values": [
      {"measurement": "Displacement", "setting": "[2]", "value": 7, "unit": "%"}
    ]},
    {"smiles": "N=C(Nc1nc(-c2ccccn2)cc2ccccc12)c1ccccc1", "values": [
      {"measurement": "Displacement", "setting": "[1]", "value": 34, "unit": "%"}
    ]}
  ]
}
